Here are results for twelve compounds from ChEMBL document CHEMBL1135544, “Design, synthesis, and biological activity of hybrid compounds between uramustine and DNA minor groove binder distamycin A” (J Med Chem, 2002).

pIC50: −log10 of the molar value.

As usually defined, the pIC50 is −log10 of the IC50, conventionally taken in molar units.

In the experiment the test system is K562. The experiment is described as follows: In vitro antitumor activity against human chronic myeloid leukemia K562 cell line. It is filed as functional, cell-based. The gist of the method:
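K562 cells grown in RPMI 1640 with 10% fetal calf serum and 2 mM glutamine at 37 °C, 5% CO2. Exposed to drug for 1 h at 37 °C in the dark, then centrifuged and washed. Seeded at 10⁴ cells/well, 8 wells per sample, and cultured 4 days. MTT read at 550 nm. IC50 is the dose giving 50% of control OD, mean of at least three experiments.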

Consider `O=C(O)CCCCCCn1cc(N(CCCl)CCCl)c(=O)[nH]c1=O`, for which the pIC50 is less than 4.00.

On to `O=C(O)CCCCCn1cc(N(CCCl)CCCl)c(=O)[nH]c1=O`, for which the pIC50 is less than 4.00.

For `O=C(O)CCCCn1cc(N(CCCl)CCCl)c(=O)[nH]c1=O`, the pIC50 is less than 4.00.

Turning to `Cn1cc(NC(=O)c2cc(NC(=O)c3cc(NC=O)cn3C)cn2C)cc1C(=O)NCCC(=N)N`, the pIC50 is less than 4.00.

`O=C(O)CCCn1cc(N(CCCl)CCCl)c(=O)[nH]c1=O`: the pIC50 is less than 4.00.

`Cn1cc(NC(=O)c2cc(NC(=O)c3cc(NC(=O)CCCCn4cc(N(CCCl)CCCl)c(=O)[nH]c4=O)cn3C)cn2C)cc1C(=O)NCCC(=N)N` gave a pIC50 of 6.96.

As to `Cn1cc(NC(=O)c2cc(NC(=O)c3cc(NC(=O)Cn4cc(N(CCCl)CCCl)c(=O)[nH]c4=O)cn3C)cn2C)cc1C(=O)NCCC(=N)N`, the pIC50 is 5.39.

Turning to `Cn1cc(NC(=O)c2cc(NC(=O)c3cc(NC(=O)CCn4cc(N(CCCl)CCCl)c(=O)[nH]c4=O)cn3C)cn2C)cc1C(=O)NCCC(=N)N`, the pIC50 is 5.60.

`Cn1cc(NC(=O)c2cc(NC(=O)c3cc(NC(=O)CCCn4cc(N(CCCl)CCCl)c(=O)[nH]c4=O)cn3C)cn2C)cc1C(=O)NCCC(=N)N`: the pIC50 was 5.14.

Regarding `Cn1cc(NC(=O)c2cc(NC(=O)c3cc(NC(=O)CCCCCn4cc(N(CCCl)CCCl)c(=O)[nH]c4=O)cn3C)cn2C)cc1C(=O)NCCC(=N)N`, the pIC50 is 6.85. Compared with the last compound, the pIC50 is 1.71 log units higher.

For the compound `Cn1cc(NC(=O)c2cc(NC(=O)c3cc(NC(=O)CCCCCCn4cc(N(CCCl)CCCl)c(=O)[nH]c4=O)cn3C)cn2C)cc1C(=O)NCCC(=N)N`, the pIC50 was 7.15.

`Oc1ncc(N(CCCl)CCCl)c(O)n1` [URACIL MUSTARD] had a pIC50 of 5.29. This pIC50 lies 1.86 log units lower than the previous one.
